CYP2C9 inh = inhibitors of human CYP2C9; 96,000 tested, 20% active; inhibition, % at 5 µM; CYP2C9 Supersomes, luciferin-H conversion, luminescence; AID 777;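 active means blocking of liver enzyme CYP2C9 beyond about 50% at 5 µM, limit read from the data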
Rev-RRE block = HIV Rev-RRE protein-RNA interaction inhibition. AID 704. P05866. Rev peptide-RRE RNA binding, FRET. inhibition, % at 8 µM. 97,000 tested, 0.79% active;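 active means inhibition above the screen-wide mean plus 3 SD, cut at about 35% in these data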;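 further: 0% = median DMSO wells and 100% = median Neomycin B control wells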
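Assay system: labelled RRE RNA duplex and labelled Rev peptide / Medium: HEPES pH 7.5 salt buffer with EDTA / Reagent: labelled Rev peptide / Schedule: 5 + 15 min at 25 °C / Signal: FRET, excitation 480 nm, emission 540 nm donor and 671 nm acceptor / Benchmarks: DMSO and neomycin B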
Cav3 T inh = inhibitors of human Cav3.2 T-type calcium channel | 100,000 tested, 4% active | B-score at 10 µM | AID 449739 | Cav3.2-expressing cells, Fluo-4 calcium fluorescence FDSS; active compounds read low;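 active means single-dose well whose peak fluorescence ratio is a statistical outlier from its plate by either plate-standardised score or position-corrected B-score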
Target sequence (O95180 whole entry, looked up): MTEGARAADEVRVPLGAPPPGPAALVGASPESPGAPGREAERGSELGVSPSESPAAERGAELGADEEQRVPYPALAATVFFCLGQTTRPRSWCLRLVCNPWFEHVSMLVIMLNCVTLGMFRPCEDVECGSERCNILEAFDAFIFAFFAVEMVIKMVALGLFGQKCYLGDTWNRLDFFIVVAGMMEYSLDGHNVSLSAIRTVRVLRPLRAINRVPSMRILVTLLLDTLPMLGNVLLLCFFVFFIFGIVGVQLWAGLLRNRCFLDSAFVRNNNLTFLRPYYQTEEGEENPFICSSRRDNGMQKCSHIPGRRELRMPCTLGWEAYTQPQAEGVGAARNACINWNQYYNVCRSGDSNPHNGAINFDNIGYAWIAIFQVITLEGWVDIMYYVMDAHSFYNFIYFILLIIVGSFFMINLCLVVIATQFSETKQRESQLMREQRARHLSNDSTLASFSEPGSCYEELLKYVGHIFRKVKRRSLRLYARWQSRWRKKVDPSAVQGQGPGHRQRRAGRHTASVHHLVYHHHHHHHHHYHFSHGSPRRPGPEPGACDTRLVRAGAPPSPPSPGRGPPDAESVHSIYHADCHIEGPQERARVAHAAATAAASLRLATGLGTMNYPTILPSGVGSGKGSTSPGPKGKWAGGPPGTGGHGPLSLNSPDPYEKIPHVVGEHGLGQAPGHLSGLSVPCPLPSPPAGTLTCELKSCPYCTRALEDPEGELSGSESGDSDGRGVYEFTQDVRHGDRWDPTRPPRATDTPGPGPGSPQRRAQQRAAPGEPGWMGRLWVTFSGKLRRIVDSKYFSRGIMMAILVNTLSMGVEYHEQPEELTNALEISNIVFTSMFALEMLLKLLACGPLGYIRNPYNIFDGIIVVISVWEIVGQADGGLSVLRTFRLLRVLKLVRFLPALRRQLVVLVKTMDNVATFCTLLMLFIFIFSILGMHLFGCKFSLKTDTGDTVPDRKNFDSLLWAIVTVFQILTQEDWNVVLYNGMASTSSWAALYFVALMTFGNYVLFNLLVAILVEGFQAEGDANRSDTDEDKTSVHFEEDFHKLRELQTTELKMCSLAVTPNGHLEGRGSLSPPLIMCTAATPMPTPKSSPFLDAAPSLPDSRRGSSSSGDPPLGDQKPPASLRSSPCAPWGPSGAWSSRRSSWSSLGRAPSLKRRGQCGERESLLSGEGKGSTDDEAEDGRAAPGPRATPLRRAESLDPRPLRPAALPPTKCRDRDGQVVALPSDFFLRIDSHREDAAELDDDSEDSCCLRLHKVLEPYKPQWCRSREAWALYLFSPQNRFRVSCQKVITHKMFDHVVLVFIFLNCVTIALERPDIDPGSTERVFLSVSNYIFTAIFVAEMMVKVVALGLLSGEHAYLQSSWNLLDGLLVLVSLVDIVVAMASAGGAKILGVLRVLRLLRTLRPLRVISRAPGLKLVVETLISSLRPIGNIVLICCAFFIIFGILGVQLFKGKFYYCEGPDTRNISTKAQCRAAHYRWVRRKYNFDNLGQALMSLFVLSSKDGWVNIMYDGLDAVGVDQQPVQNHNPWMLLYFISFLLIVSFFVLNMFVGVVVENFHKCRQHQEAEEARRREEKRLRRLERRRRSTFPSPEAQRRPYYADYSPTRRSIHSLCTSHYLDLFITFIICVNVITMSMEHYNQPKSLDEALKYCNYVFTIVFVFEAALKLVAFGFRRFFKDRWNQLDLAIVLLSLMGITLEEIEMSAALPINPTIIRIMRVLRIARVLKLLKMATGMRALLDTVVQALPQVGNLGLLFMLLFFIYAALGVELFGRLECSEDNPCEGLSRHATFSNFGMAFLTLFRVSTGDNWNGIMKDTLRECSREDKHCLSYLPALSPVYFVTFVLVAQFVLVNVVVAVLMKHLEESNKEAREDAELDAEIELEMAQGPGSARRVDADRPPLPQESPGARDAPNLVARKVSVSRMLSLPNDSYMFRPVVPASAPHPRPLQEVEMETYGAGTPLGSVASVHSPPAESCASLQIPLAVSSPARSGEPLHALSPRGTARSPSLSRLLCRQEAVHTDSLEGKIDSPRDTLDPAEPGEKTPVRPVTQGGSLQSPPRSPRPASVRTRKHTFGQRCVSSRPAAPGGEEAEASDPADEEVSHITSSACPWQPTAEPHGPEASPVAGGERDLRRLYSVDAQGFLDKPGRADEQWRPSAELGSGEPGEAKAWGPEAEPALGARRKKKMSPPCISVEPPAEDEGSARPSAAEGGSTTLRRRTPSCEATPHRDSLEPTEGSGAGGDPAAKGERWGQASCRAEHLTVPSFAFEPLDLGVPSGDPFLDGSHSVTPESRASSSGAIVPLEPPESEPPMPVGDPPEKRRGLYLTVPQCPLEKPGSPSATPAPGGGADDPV
CYP2C19 inh = human CYP2C19 inhibition | P33261 | CYP2C19 Supersomes, luciferin-H EGE luminescence, 30 min | inhibition, % at 5 µM | 96,000 tested, 21% active | AID 778;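 active means CYP2C19 inhibition above a set limit at 5 µM in the primary screen, cut at about 50% in these data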;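 further: plate controls were negative control wells for no effect and 2.5 mM tranylcypromine positive control for full effect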
CYP2C9 activ = activators of human CYP2C9; P11712; recombinant CYP2C9, luciferin-H conversion, luminescence; active compounds read high; factor 1 = untreated enzyme, 0 = blocked; activation factor at 5 µM; 96,000 tested, 1.4% active;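 active means activation factor of 2 or more for CYP2C9 at a 5 µM dose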;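 further: 0 = sulfaphenazole-blocked wells and 1 = vehicle-only wells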
CYP2C19 activ = increases human CYP2C19 enzyme activity | recombinant CYP2C19, luciferin-H EGE luminescence; active compounds read high; 0 = fully inhibited enzyme, 1 = untreated enzyme | activation factor at 5 µM | 96,000 tested, under 10 active | AID 1025;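 active means activation factor of at least 2 at 5 µM in the primary screen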;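 further: 0 = wells with 2.5 mM tranylcypromine and 1 = vehicle-only wells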
Numbers without * were called inactive; . = not tested or not shown. An excerpt weighted towards active compounds, which were near 27% of everything screened.

SMILES	CYP2C9 inh	Rev-RRE block	Cav3 T inh	CYP2C19 inh	CYP2C9 activ	CYP2C19 activ
CCOC(=O)C(NC(C)=O)(Nc1ccc(S(=O)(=O)Nc2cc(C)nc(C)n2)cc1)C(F)(F)F (stereo not given)	12	4	0.32	4	0.9	1
Cc1onc(-c2ccccc2Cl)c1C(=O)N1CCc2ccccc21	34	-1	-0.25	69*	0.7	0.3
O=S(=O)(NCc1ccco1)c1cccc(S(=O)(=O)N2CCOCC2)c1	-5	4	0.51	50*	1.1	0.5
COC(=O)C1=C(N)Oc2cc(N(C)C)ccc2C1c1ccccc1OC (stereo not given)	-9	37*	-7*	26	1.1	0.7
Cc1c(Cl)cccc1NC(=O)CSc1ncnc2c1cnn2CCc1ccccc1	89*	7	-0.72	63*	0.1	0.4
CCOC(=O)CC(=O)CSc1nc2c(cc1C#N)CCC2	19	3	0.91	7	0.8	0.9
CCOC(=O)CCn1nc(-c2ccc(Cl)cc2)cc1N	38	0	0.28	79*	0.6	0.2
O=C(CSc1nnc(Cc2cccs2)n1-c1ccc(Cl)cc1)NCc1ccc2c(c1)OCO2	54*	2	-8.5*	35	0.5	0.6
O=C(NCc1ccc(F)cc1)c1cc2c(s1)CCCC2	53*	28	-6.3*	36	0.5	0.6
CCc1ccc(CN(C)CCc2ccccn2)cc1	21	0	0.36	89*	0.8	0.1
CC(=O)NC1Sc2ccccc2N=C1c1ccccc1 (stereo not given)	37	5	-0.15	40	0.6	0.6
COc1ccc(-n2c(SCC(=O)Nc3ccccc3)nc3c(c2=O)SCC3)cc1	33	7	0.9	42	0.7	0.6
COCCn1c(SCc2cnc(-c3ccccc3)s2)nnc1-c1ccncc1	32	2	2	82*	0.7	0.2
Cc1ccc(N2C(=O)C3CC(c4ccccc4)=C4C5C=CC(C6C(=O)N(c7ccc(C)cc7C)C(=O)C56)C4C3C2=O)c(C)c1 (stereo not given)	85*	5	-0.68	13	0.2	0.9
CN(C)C(=O)c1ccc(NC(=O)c2cncc(Br)c2)cc1	.	.	-0.35	.	.	.
Cc1cccc(-c2nnc(SCc3cc(=O)[nH]c4ccccc34)n2C)c1	-111	7	0.61	84*	2.1*	0.2
CC(=O)OCC1OC(Sc2cccc3cccnc23)C(OC(C)=O)C(OC(C)=O)C1OC(C)=O (stereo not given)	5	3	2	-1	1	1
Cc1ccc(NC(=O)CN2C(=O)S/C(=C\c3cccn3C)C2=O)cc1	76*	9	.	14	0.2	0.9
O=C(OCn1ncc(Cl)c(Cl)c1=O)c1ccc(C(F)(F)F)cc1	22	12	1.6	83*	0.8	0.2
Clc1ccccc1Cn1nnc(-c2cccs2)n1	45	7	-1.7	36	0.6	0.6
CSc1ccccc1NC(=O)c1c(C)noc1C	-4	4	-0.4	10	1	0.9
COc1ccc(S(=O)(=O)N2CCCCC2)cc1C(C)C	22	14	-2.6	31	0.8	0.7
Cc1ccc(NS(=O)(=O)c2cccc(C(=O)n3ncc(C#N)c3N)c2)c(C)c1	51*	.	-0.54	27	0.5	0.7
CCCOc1ccc(/C(O)=C2\C(=O)C(=O)N(CCCN(C)C)C23C(=O)N(C)c2ccccc23)cc1 (stereo not given)	-20	.	.	-4	1.2	1
C=C(Br)Cn1c(CCC)nc2ccccc21	-15	3	-0.35	34	1.2	0.7
SMILES	CYP2C9 inh	Rev-RRE block	Cav3 T inh	CYP2C19 inh	CYP2C9 activ	CYP2C19 activ
Nc1cc(N)cc(-c2nc3ccccc3[nH]2)c1	15	3	0.53	9	0.8	0.9
Cc1nc(SCC(=O)CC(=O)OC(C)C)c(C#N)c(C)c1C	23	15	-1.1	64*	0.8	0.4
Cc1c(S(=O)(=O)Nc2cc(Cl)ccc2Cl)c(=O)n(C)c(=O)n1C	.	2	0.037	.	.	.
COc1cccc(-n2c(SC)nnc2-c2cnccn2)c1	.	5	-0.64	.	.	.
O=C(N/N=C/c1cc(Br)ccc1O)C(=O)Nc1ccccc1OC(F)(F)C(F)F	-14	49*	-1.1	2	1.1	1
O=C(c1ccco1)N1CCN(c2nc(C3CC3)nc3c2nnn3Cc2ccccc2Cl)CC1	.	-2	-1.9	.	.	.
COC(=O)N1CC(c2ccccc2)CC1=O (stereo not given)	20	-1	0.11	35	0.8	0.6
Cn1cc(C(F)(F)F)nc1-c1ccc(OCC(O)CNCCOc2ccc(O)c(C(N)=O)c2)cc1 (stereo not given)	.	.	-0.23	.	.	.
O=C(Nc1ccc(Cl)cc1)C1=Cc2cc(Cl)ccc2OC1	-20	0	0.58	-12	1.2	1.1
COc1cccc2cc(C(C)N(CCCN3CCOCC3)C(=O)Nc3ccccc3)oc12 (stereo not given)	32	9	-0.1	12	0.7	0.9
COc1ccccc1Nc1ccc(C(=O)NC2CCCCC2)cn1	-97	3	-0.22	24	2*	0.8
Cc1ccccc1NC(=O)c1ccc2snnc2c1	.	.	0.97	.	.	.
COc1cc(-c2nnc(COC(=O)c3c4c(nc5ccccc35)CCCC4)o2)cc(OC)c1OC	79*	-6	0.94	68*	0.2	0.3
Cn1c(N)c(C#N)c2c(c1=S)COC(C)(C)C2	37	6	.	16	0.6	0.8
O=C(O/N=C\c1ccc(N2CCCCC2)c([N+](=O)[O-])c1)c1c(F)cccc1F	-37	15	-2	43	1.4	0.6
CC(C)(C)C(=O)Nc1ccccc1N1CCN(C(=O)c2ccc(Cl)cc2)CC1	75*	2	-0.38	76*	0.3	0.2
COc1ccc(-c2nnc(N3CCC(C)CC3)c3ccccc23)cc1	27	2	.	18	0.7	0.8
CCOC(=O)N1N=C(c2ccc(C)cc2)CC1(O)C(F)(F)F (stereo not given)	48	2	1.9	59*	0.5	0.4
COc1cc2c(cc1OC)C1Cc3ccc(OC)c(OC)c3C[N+]1([O-])CC2 (stereo not given)	.	.	0.21	.	.	.
COc1ccc2c(c1OC)C(=O)N1c3cccc(Cl)c3C(=O)OC21 (stereo not given)	8	3	-4.3*	0	0.9	1
NS(=O)(=O)c1ccc(CCNC(=O)Nc2ccc(Cl)c(Cl)c2)cc1	34	5	-0.52	34	0.7	0.7

High-throughput results (PubChem)
